Our source for the Activity values is ChEMBL document CHEMBL4819088, “Synthesis and in vivo screening of isosteviol derivatives as new cardioprotective agents” (2021).

Activity calls are given as the source filed them. No cut-off for these calls is given here.

Experiment [1] is filed under the species Danio rerio. Kind of experiment: Prevention of doxorubicin-induced Zebrafish mortality assessed as survival rate at 40 uM incubated for 48 hrs by inverted fluorescence microscopy (reference value: 52%). The class given is functional.
For experiment [2], the species on record is Danio rerio. Kind of experiment: Prevention of doxorubicin-induced Zebrafish mortality assessed as survival rate at 5 uM incubated for 48 hrs by inverted fluorescence microscopy (reference value: 52%). The class given is functional.
The species entered for experiment [3] is Danio rerio. Kind of experiment: Prevention of doxorubicin-induced Zebrafish mortality assessed as survival rate at 15 uM incubated for 48 hrs by inverted fluorescence microscopy (reference value: 52%). The class given is functional.
The species named for experiment [4] is Danio rerio. Kind of experiment: Prevention of doxorubicin-induced Zebrafish mortality assessed as increase in survival rate incubated for 48 hrs by inverted fluorescence microscopy. The class given is functional, organism-based. Conditions: dose 5-40 µM. An outline of the steps:
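Wild-type embryos, 24 hpf, 20 per well in 1 mL egg water, exposed to DOX (100 μM) with or without test compound (5, 15, 40 μM) for 48 h. Survival scored at 96 hpf by inverted fluorescence microscopy; no motion on touch, or loss of atrial and ventricular contractility, counted as dead. Mean ± S.D., n = 4.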

In experiment [5] the test system is Danio rerio. Kind of experiment: Cardioprotective activity in (cmlc2:GFP) transgenic Zebrafish assessed as reduction in doxorubicin-induced cardiac edema measured after 48 hrs. The class given is functional, organism-based.
Experiment [6] is filed under the species Danio rerio. Kind of experiment: Cardioprotective activity in (cmlc2:GFP) transgenic Zebrafish assessed as prevention of doxorubicin-induced heart shape change measured after 48 hrs. The class given is functional, organism-based.
For experiment [7], the species on record is Danio rerio. Kind of experiment: Cardioprotective activity in (cmlc2:GFP) transgenic Zebrafish assessed as reduction in doxorubicin-induced cardiac impairment measured after 48 hrs. The class given is functional, organism-based. An outline of the steps:
(§1)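 Tg(cmlc2:GFP) embryos, 24 hpf, 20 per well, exposed to DOX (80 μM) with or without test compound at its optimum concentration for 48 h. At 72 hpf, heart rate, fractional shortening, stroke volume and cardiac output were derived from fluorescence imaging of atrium and ventricle. Mean ± S.D., n = 4.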

Experiment [8] is filed under the species Danio rerio. Kind of experiment: Cardioprotective activity against doxorubicin-induced (cmlc2:GFP) transgenic Zebrafish assessed as protection of heart measured after 48 hrs. The class given is functional, organism-based. The conditions noted are these: dose 20-60 µM. An outline of the steps:
as §1

Experiment [9] is filed under the species Danio rerio. Kind of experiment: Cardioprotective activity against doxorubicin-induced (cmlc2:GFP) transgenic Zebrafish assessed as protection of heart function loss measured after 48 hrs. The class given is functional, organism-based. The conditions noted are these: dose 20-60 µM. An outline of the steps: as §1

Take `COc1cccc(C(=O)OC[C@@H]2C(=O)[C@@]3(C)CC[C@H]4[C@]5(C)CCC[C@@](C)(C(=O)O)[C@H]5CC[C@@]24C3)c1OC`: the Activity in [1] is reported as 70%.

In the case of `CC(=O)OC[C@@H]1[C@@H](O)[C@@]2(C)CC[C@H]3[C@]4(C)CCC[C@@](C)(C(=O)O)[C@H]4CC[C@@]13C2`, the result in experiment [1] was inactive.

Regarding `C[C@]12CC[C@H]3[C@]4(C)CCC[C@@](C)(C(=O)O)[C@H]4CC[C@@]3(C1)[C@H](CO)[C@H]2O`, the Activity in experiment [2], in experiment [3] and in [1] was 60% in each case.

In the case of `COc1ccc(C(=O)OC[C@@H]2[C@@H](O)[C@@]3(C)CC[C@H]4[C@]5(C)CCC[C@@](C)(N)[C@H]5CC[C@@]24C3)c(OC)c1OC`, the result in [1] was Active.

For the molecule `COc1cccc(C(=O)OC[C@@H]2[C@@H](O)[C@@]3(C)CC[C@H]4[C@]5(C)CCC[C@@](C)(N)[C@H]5CC[C@@]24C3)c1OC`, in experiment [1], the outcome was Active.

`COc1ccc(CC(=O)OC[C@@H]2[C@@H](O)[C@@]3(C)CC[C@H]4[C@]5(C)CCC[C@@](C)(C(=O)O)[C@H]5CC[C@@]24C3)cc1`: the Activity in [1] is more than 70%.

Consider `C[C@@]12CC[C@@H]3[C@@](CC[C@H]4[C@@]3(C)CCC[C@@]4(C)N)(CC1=O)C2`, for which the Activity in experiment [2] was 85%; in experiment [4], “Dose-Dependent Effect”; in experiment [5], “Dose-Dependent Effect”; in experiment [6] it was “Dose-Dependent Effect”; in experiment [7], “Dose-Dependent Effect”; in experiment [8] it was “Dose-Dependent Effect”. The Activity result in experiment [9] was “Dose-Dependent Effect”.

Turning to `C[C@]12CC[C@H]3[C@]4(C)CCC[C@@](C)(C(=O)O)[C@H]4CC[C@@]3(C1)[C@H](COC(=O)C1CCCCC1)[C@H]2O`, in experiment [1], the outcome was inactive.

For the molecule `COc1ccc(C(=O)OC[C@@H]2C(=O)[C@@]3(C)CC[C@H]4[C@]5(C)CCC[C@@](C)(C(=O)O)[C@H]5CC[C@@]24C3)c(OC)c1OC`, the Activity in experiment [2] was 77%; in experiment [3], 77%; in [1] it was 77%; in experiment [4] it was “Dose-Dependent Effect”; in experiment [5] it was “Dose-Dependent Effect”; in experiment [6] it was “Dose-Dependent Effect”. Besides, the Activity result in experiment [7], in experiment [8] and in experiment [9] was “Dose-Dependent Effect” throughout.

As to `COc1ccc(COC(=O)[C@]2(C)CCC[C@@]3(C)[C@@H]4CC[C@@]5(C)C[C@]4(CC[C@@H]32)CC5=O)cc1`, in [3], the Activity is given as 60%.

On to `COc1cc(C(=O)OC[C@@H]2C(=O)[C@@]3(C)CC[C@H]4[C@]5(C)CCC[C@@](C)(C(=O)O)[C@H]5CC[C@@]24C3)cc(OC)c1OC`, for which the Activity in [2] was 68%; in experiment [3] it was 68%; in experiment [1] it was 68%; in experiment [4], “Dose-Dependent Effect”; in [5], “Dose-Dependent Effect”; in [6] it was “Dose-Dependent Effect”. The Activity entry in [7], in [8] and in [9] was “Dose-Dependent Effect” in each case.

In the case of `C[C@@]12CC[C@@H]3[C@@](CC[C@H]4[C@@]3(C)CCC[C@@]4(C)C(=O)OCc3ccccc3)(CC1=O)C2`, the Activity in experiment [2] was 60%.

For `COc1cc(C(=O)OC[C@@H]2[C@@H](O)[C@@]3(C)CC[C@H]4[C@]5(C)CCC[C@@](C)(N)[C@H]5CC[C@@]24C3)cc(OC)c1OC`, in [1], the outcome was Active.

For the molecule `C=C1C(=O)[C@@]2(C)CC[C@@H]3[C@]1(CC[C@H]1[C@@]3(C)CCC[C@@]1(C)C(=O)O)C2`, the Activity in experiment [2] was 50%; in [3], 38%; in [1], 26%.

In the case of `C[C@]12CC[C@H]3[C@]4(C)CCC[C@@](C)(C(=O)O)[C@H]4CC[C@@]3(C1)[C@H](COC(=O)C1CCCCC1)C2=O`, the result in experiment [1] was inactive.

In the case of `COc1ccc(C(=O)OC[C@@H]2[C@@H](O)[C@@]3(C)CC[C@H]4[C@]5(C)CCC[C@@](C)(C(=O)O)[C@H]5CC[C@@]24C3)cc1`, in experiment [1], the Activity is given as more than 70%.

As to `COc1ccc(C(=O)OC[C@@H]2[C@@H](O)[C@@]3(C)CC[C@H]4[C@]5(C)CCC[C@@](C)(N)[C@H]5CC[C@@]24C3)cc1`, the outcome in [1] was Active.

As to `C[C@@]12CC[C@@H]3[C@@](CC[C@H]4[C@@]3(C)CCC[C@@]4(C)C(=O)O)(CC1=O)C2` [ISOSTEVIOL], the Activity in [2] is 57%; in experiment [5], “Dose-Dependent Effect”; in experiment [6] it was “Dose-Dependent Effect”; in experiment [7] it was “Dose-Dependent Effect”; in [8], “Dose-Dependent Effect”; in [9], “Dose-Dependent Effect”. Further, the result in [3] and in experiment [1] was inactive.

In the case of `COc1ccc(C(=O)OC[C@@H]2[C@@H](O)[C@@]3(C)CC[C@H]4[C@]5(C)CCC[C@@](C)(C(=O)O)[C@H]5CC[C@@]24C3)cc1OC`, in [1], the Activity was more than 70%.

For the molecule `COc1cc(C(=O)OC[C@@H]2C(=O)[C@@]3(C)CC[C@H]4[C@]5(C)CCC[C@@](C)(N)[C@H]5CC[C@@]24C3)cc(OC)c1OC`, the Activity in experiment [1] is 87%; in experiment [4] it was “Dose-Dependent Effect”; in [5], “Dose-Dependent Effect”; in [6], “Dose-Dependent Effect”; in experiment [7], “Dose-Dependent Effect”; in [8] it was “Dose-Dependent Effect”. Further, the Activity entry in experiment [9] is “Dose-Dependent Effect”.

For the molecule `C[C@@H]1CC(=O)NN=C1c1ccc(NN=C(C#N)C#N)cc1` [LEVOSIMENDAN], the Activity in experiment [2] was 58%; in experiment [3], 69%; in experiment [1], 74%; in experiment [4], “Dose-Dependent Effect”.

As for `COC(=O)[C@]1(C)CCC[C@@]2(C)[C@@H]3CC[C@@]4(C)C[C@]3(CC[C@@H]21)CC4=O`, the Activity in experiment [1] is listed as 60%.

On to `COc1ccc(C(=O)OC[C@@H]2C(=O)[C@@]3(C)CC[C@H]4[C@]5(C)CCC[C@@](C)(C(=O)O)[C@H]5CC[C@@]24C3)cc1OC`, for which the outcome in experiment [1] was Active. In experiment [1] (record 2), the Activity is given as more than 70%.

`Cc1ccc(S(=O)(=O)OC[C@@H]2C(=O)[C@@]3(C)CC[C@H]4[C@]5(C)CCC[C@@](C)(C(=O)O)[C@H]5CC[C@@]24C3)cc1`: the Activity in experiment [2], in experiment [3] and in experiment [1] was 60% each time.

With `Cc1ccc(S(=O)(=O)OC[C@@H]2[C@@H](O)[C@@]3(C)CC[C@H]4[C@]5(C)CCC[C@@](C)(C(=O)O)[C@H]5CC[C@@]24C3)cc1`, the Activity in experiment [2], in experiment [3] and in experiment [1] was 60% throughout.

Regarding `CC(=O)OC[C@@H]1C(=O)[C@@]2(C)CC[C@H]3[C@]4(C)CCC[C@@](C)(C(=O)O)[C@H]4CC[C@@]13C2`, the outcome in experiment [1] was inactive.

As to `C[C@]12CC[C@H]3[C@]4(C)CCC[C@@](C)(N)[C@H]4CC[C@@]3(C1)[C@H](CO)[C@H]2O`, in experiment [1], the outcome was inactive.

For the molecule `C[C@]12CC[C@H]3[C@]4(C)CCC[C@@](C)(N)[C@H]4CC[C@@]3(C1)[C@H](COC(=O)c1cccnc1)[C@H]2O`, the outcome in experiment [1] was Active.
